From ChEMBL document CHEMBL4831494, “Synthesis and evaluation of FAK inhibitors with a 5-fluoro-7H-pyrrolo[2,3-d]pyrimidine scaffold as anti-hepatocellular carcinoma agents” (Eur J Med Chem, 2021)
Values belong to the molecule of their own block, whether it stands above or below them. Calls of active or inactive are those of the source. The calls are words filed in the database; no cut-off is given here.

Key:
Focal adhesion kinase 1 [1] = biological target: T1, Focal adhesion kinase 1 (Homo sapiens, UniProt Q05397); test: Inhibition of FAK (unknown origin) using Poly(Glu,Tyr) and ATP as substrate measured after 40 mins by Kinase-Glo Plus luminescence assay
Target sequence in this assay (Q05397 whole entry): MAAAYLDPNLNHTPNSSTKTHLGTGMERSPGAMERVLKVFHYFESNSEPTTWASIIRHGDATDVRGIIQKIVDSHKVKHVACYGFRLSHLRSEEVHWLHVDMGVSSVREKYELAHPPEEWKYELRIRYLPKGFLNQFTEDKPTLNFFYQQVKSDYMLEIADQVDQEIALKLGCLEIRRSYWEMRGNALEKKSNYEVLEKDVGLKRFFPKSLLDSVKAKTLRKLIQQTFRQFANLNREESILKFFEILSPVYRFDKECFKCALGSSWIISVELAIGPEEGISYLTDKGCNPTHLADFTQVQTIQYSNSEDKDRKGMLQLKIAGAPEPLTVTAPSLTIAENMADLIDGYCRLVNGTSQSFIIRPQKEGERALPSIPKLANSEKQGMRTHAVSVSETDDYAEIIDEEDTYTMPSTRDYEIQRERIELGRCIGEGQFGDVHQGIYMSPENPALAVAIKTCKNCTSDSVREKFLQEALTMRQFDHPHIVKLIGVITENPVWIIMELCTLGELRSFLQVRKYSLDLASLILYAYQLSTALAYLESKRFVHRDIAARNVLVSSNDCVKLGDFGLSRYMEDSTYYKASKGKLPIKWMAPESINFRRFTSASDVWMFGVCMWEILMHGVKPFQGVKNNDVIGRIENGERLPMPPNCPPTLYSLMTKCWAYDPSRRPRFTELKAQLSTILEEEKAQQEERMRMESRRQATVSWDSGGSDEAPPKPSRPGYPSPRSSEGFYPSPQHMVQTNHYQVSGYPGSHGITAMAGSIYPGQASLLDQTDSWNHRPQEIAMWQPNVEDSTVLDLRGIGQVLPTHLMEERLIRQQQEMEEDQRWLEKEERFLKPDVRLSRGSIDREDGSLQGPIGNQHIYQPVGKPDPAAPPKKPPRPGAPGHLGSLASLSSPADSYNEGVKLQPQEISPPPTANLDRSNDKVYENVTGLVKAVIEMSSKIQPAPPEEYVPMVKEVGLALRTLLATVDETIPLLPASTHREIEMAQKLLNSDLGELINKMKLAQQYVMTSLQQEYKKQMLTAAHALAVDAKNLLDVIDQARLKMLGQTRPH

cells = conditions: Homo sapiens, YY-8103, 48 h
SMMC-7721 [2] = test: cells; conditions: Homo sapiens, SMMC-7721, 48 h
[3] = Toxicity in BALB/c nude mouse assessed as animal's mortality at 30 mg/kg, ip measured on day 11; format: organism-based; conditions: in vivo, 264 h, time 11 day
Outline: (§1)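 Six-week-old male BALB/c nude mice bearing subcutaneous SMMC7721 xenografts (1.0 × 10⁷ cells); dosing started at mean tumor 25-35 mm³, n = 8 per group. Ip every 3 days in DMSO/propylene glycol/PBS (2:5:3); vehicle 1.0 mL/kg as negative control. Body weight weighed and deaths recorded every 3 days before each dose, through day 19.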

SMMC-7721 [4] = test: Antitumor activity against human […] cells xenografted in BALB/c nude mouse assessed as tumor size at 30 mg/kg, ip administered for 19 days (reference value: 600.8 mm3); format: functional; conditions: time 19 day
Outline: (§2)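 Male BALB/c nude mice, six weeks old, inoculated s.c. with 1.0 × 10⁷ SMMC7721 cells. Dosing began at mean tumour 25e35 mm³; five randomized groups, n = 8. Solvent DMSO/propylene glycol/PBS 2:5:3 (vehicle 1.0 mL/kg), all given i.p. every 3 days. Tumour size (calipers) and body weight taken before each dose. V = length × width²/2. TGI = [1 − (T−T₀)/(C−C₀)] × 100.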

SMMC-7721 [5] = test: Antitumor activity against human […] cells xenografted in BALB/c nude mouse assessed as tumor growth inhibition at 30 mg/kg, ip administered for 19 days; format: functional; conditions: SMMC-7721, ip, 456 h, time 19 day, read-out: TGI; outline: as §2
[6] = Toxicity in BALB/c nude mouse assessed as effect on body weight at 30 mg/kg, ip administered for 19 days; format: organism-based; conditions: in vivo, 456 h, time 19 day; outline: as §2
SMMC-7721 [7] = test: Antitumor activity against human […] cells xenografted in BALB/c nude mouse assessed as tumor size at 10 mg/kg, ip administered for 19 days (reference value: 600.8 mm3); format: functional; conditions: time 19 day; outline: as §2
[8] = Half life in Sprague-Dawley rat at 10 mg/kg, po measured upto 24 hrs by LC-MS/MS analysis; format: ADME, organism-based; conditions: in vivo
Outline: (§3)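 Male SD rats, 6e8 weeks, 220 30 g, three per route (p.o. or i.v.). Compound given in DMSO/Solutol/saline (5/10/85). Centrifuged 6800 g for 6 min at 2e8 °C, frozen near −80 °C, analysed by LC-MS/MS. Mean ± SEM, n = 3.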

[9] = Half life in Sprague-Dawley rat at 2 mg/kg, iv measured upto 24 hrs by LC-MS/MS analysis; format: ADME, organism-based; conditions: in vivo; outline: as §3
[10] = Tmax in Sprague-Dawley rat at 10 mg/kg, po measured upto 24 hrs by LC-MS/MS analysis; format: ADME, organism-based; conditions: in vivo; outline: as §3
[11] = Tmax in Sprague-Dawley rat at 2 mg/kg, iv measured upto 24 hrs by LC-MS/MS analysis; format: ADME, organism-based; conditions: in vivo; outline: as §3
[12] = Cmax in Sprague-Dawley rat at 10 mg/kg, po measured upto 24 hrs by LC-MS/MS analysis; format: ADME, organism-based; set-up: route oral, dose 10 mg/kg, time <=24; conditions: in vivo; outline: as §3
[13] = Cmax in Sprague-Dawley rat at 2 mg/kg, iv measured upto 24 hrs by LC-MS/MS analysis; format: ADME, organism-based; set-up: route intravenous, dose 2 mg/kg, time <=24; conditions: in vivo; outline: as §3
[14] = AUC (0 to t) in Sprague-Dawley rat at 10 mg/kg, po measured upto 24 hrs by LC-MS/MS analysis; format: ADME, organism-based; set-up: route oral, dose 10 mg/kg, time <=24; conditions: in vivo; outline: as §3
[15] = AUC (0 to t) in Sprague-Dawley rat at 2 mg/kg, iv measured upto 24 hrs by LC-MS/MS analysis; format: ADME, organism-based; set-up: route intravenous, dose 2 mg/kg, time <=24; conditions: in vivo
[16] = AUC (0 to infinity) in Sprague-Dawley rat at 10 mg/kg, po by LC-MS/MS analysis; format: ADME, organism-based; set-up: time infinity, route oral, dose 10 mg/kg; conditions: in vivo; outline: as §3
[17] = AUC (0 to infinity) in Sprague-Dawley rat at 2 mg/kg, iv by LC-MS/MS analysis; format: ADME, organism-based; set-up: route intravenous, time infinity, dose 2 mg/kg; conditions: in vivo; outline: as §3
[18] = Volume of distribution at steady state in Sprague-Dawley rat at 2 mg/kg, iv measured upto 24 hrs by LC-MS/MS analysis; format: ADME, organism-based; conditions: in vivo; outline: as §3
[19] = MRT (0 to t) in Sprague-Dawley rat at 10 mg/kg, po measured upto 24 hrs by LC-MS/MS analysis; format: ADME, organism-based; conditions: in vivo; outline: as §3
[20] = MRT (0 to t) in Sprague-Dawley rat at 2 mg/kg, iv measured upto 24 hrs by LC-MS/MS analysis; format: ADME, organism-based; conditions: in vivo; outline: as §3
[21] = MRT (0 to infinity) in Sprague-Dawley rat at 10 mg/kg, po by LC-MS/MS analysis; format: ADME, organism-based; conditions: in vivo; outline: as §3
[22] = MRT (0 to infinity) in Sprague-Dawley rat at 2 mg/kg, iv by LC-MS/MS analysis; format: ADME, organism-based; conditions: in vivo; outline: as §3
[23] = Oral bioavailability in Sprague-Dawley rat 10 mg/kg measured upto 24 hrs by LC-MS/MS analysis; format: ADME, organism-based; conditions: in vivo; outline: as §3
[24] = Acute toxicity in Kunming mouse assessed as body weight at 5 to 200 mg/kg, ip observed for 10 days; format: organism-based; conditions: in vivo, 240 h, dose 5-200 mg/kg, time 10 day
Outline: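 Kunming mice (18-22 g), 30 animals in 5 groups of 6 (3 male, 3 female); single intraperitoneal dose of 0, 5, 10, 50 or 200 mg/kg in DMSO/propylene glycol/PBS (2/5/3). Animals observed and weighed daily for 10 days.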

[25] = Toxicity in BALB/c nude mouse assessed as effect on body weight at 10 to 30 mg/kg, ip administered for 19 days; format: organism-based; conditions: in vivo, 456 h, dose 10-30 mg/kg, time 19 day; outline: as §1
[26] = Clearance in Sprague-Dawley rat at 2 mg/kg, iv measured upto 24 hrs by LC-MS/MS analysis; format: ADME, organism-based; conditions: in vivo; outline: as §3
[27] = Toxicity in BALB/c nude mouse assessed as animal's mortality at 10 to 30 mg/kg, ip administered for 19 days; format: organism-based; conditions: in vivo, 456 h, dose 10-30 mg/kg, time 19 day; outline: as §1
Focal adhesion kinase 1 [28] = biological target: T1, Focal adhesion kinase 1; test: Inhibition of FAK phosphorylation in human HCC cells assessed as upregulation of FOXO phosphorylation at 30 uM by KEGG analysis; format: cell-based
Target sequence in this assay (Q05397 2-1052 limits assumed): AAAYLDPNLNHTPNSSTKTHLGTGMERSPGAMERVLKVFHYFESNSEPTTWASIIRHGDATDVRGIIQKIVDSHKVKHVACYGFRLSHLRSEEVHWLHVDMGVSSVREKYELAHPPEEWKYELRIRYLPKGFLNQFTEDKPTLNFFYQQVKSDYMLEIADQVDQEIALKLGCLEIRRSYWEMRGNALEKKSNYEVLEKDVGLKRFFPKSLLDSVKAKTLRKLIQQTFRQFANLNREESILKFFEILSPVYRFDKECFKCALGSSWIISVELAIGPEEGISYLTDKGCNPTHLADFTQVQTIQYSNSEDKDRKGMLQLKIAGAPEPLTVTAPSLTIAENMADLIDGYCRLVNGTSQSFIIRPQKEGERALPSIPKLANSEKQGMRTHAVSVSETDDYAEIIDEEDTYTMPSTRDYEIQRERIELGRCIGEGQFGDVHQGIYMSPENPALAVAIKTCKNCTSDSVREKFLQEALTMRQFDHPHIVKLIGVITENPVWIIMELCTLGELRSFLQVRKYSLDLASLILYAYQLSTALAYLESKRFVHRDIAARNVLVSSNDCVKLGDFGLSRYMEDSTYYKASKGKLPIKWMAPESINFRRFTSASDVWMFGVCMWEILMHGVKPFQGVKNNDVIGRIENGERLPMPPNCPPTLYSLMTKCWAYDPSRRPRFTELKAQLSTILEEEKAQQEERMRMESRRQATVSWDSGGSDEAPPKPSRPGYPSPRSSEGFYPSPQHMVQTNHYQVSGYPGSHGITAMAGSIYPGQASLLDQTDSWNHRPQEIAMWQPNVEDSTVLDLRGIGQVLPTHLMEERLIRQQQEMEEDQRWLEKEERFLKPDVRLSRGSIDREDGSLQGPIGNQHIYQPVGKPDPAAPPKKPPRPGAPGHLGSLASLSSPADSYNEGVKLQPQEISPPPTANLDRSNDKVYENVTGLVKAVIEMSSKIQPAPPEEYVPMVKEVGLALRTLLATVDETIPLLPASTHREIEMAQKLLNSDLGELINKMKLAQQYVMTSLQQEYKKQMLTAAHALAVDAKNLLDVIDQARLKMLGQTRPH

[29] = Upregulation of integrin beta1 phosphorylation at Thr788 residue in human HCC cells at 30 uM by KEGG analysis relative to control; format: functional
Focal adhesion kinase 1 [30] = biological target: T1, Focal adhesion kinase 1; test: Inhibition of FAK phosphorylation in human HCC cells at 30 mg/kg by KEGG analysis
Target sequence in this assay (Q05397 2-1052 limits assumed): as above

Focal adhesion kinase 1 [31] = biological target: T1, Focal adhesion kinase 1; test: Inhibition of FAK phosphorylation in human HCC cells assessed as reduction in Akt phosphorylation at 30 mg/kg by KEGG analysis
Target sequence in this assay (Q05397 2-1052 limits assumed): as above

Focal adhesion kinase 1 [32] = biological target: T1, Focal adhesion kinase 1; test: Inhibition of FAK phosphorylation in human HCC cells assessed as reduction in PDK1 phosphorylation at 30 mg/kg by KEGG analysis
Target sequence in this assay (Q05397 2-1052 limits assumed): as above

Focal adhesion kinase 1 [33] = biological target: T1, Focal adhesion kinase 1; test: Inhibition of FAK phosphorylation in human HCC cells assessed as reduction in mTOR phosphorylation at 30 mg/kg by KEGG analysis
Target sequence in this assay (Q05397 2-1052 limits assumed): as above

Focal adhesion kinase 1 [34] = biological target: T1, Focal adhesion kinase 1; test: Inhibition of FAK phosphorylation in human HCC cells assessed as reduction in NFkappaB phosphorylation at 30 mg/kg by KEGG analysis
Target sequence in this assay (Q05397 2-1052 limits assumed): as above

Compound: CN(c1ncccc1CNc1nc(Nc2ccc(F)cc2)nc2[nH]cc(F)c12)S(C)(=O)=O
- IC50 (Focal adhesion kinase 1 [1]): 0.038 µM
- IC50 (cells): > 100 µM
- IC50 (SMMC-7721 [2]): 27.9 µM

Compound: CN(c1ncccc1CNc1nc(Nc2ccc3c(c2)CC(=O)N3)nc2[nH]ncc12)S(C)(=O)=O
- IC50 (Focal adhesion kinase 1 [1]): 0.206 µM

Compound: CN(c1ncccc1CNc1nc(Nc2ccc3c(c2)CC(=O)N3)nc2[nH]ccc12)S(C)(=O)=O
- IC50 (Focal adhesion kinase 1 [1]): 0.055 µM
- IC50 (cells): 13.6 µM
- IC50 (SMMC-7721 [2]): 52.8 µM

Compound: CN(c1ncccc1CNc1nc(Nc2cccc(CN)c2)nc2[nH]cc(F)c12)S(C)(=O)=O
- IC50 (Focal adhesion kinase 1 [1]): 2.1 µM
- IC50 (cells): > 100 µM
- IC50 (SMMC-7721 [2]): > 100 µM

Compound: CN(c1ncccc1CNc1nc(Nc2ccc3c(c2)CC(=O)N3)nc2[nH]cc(C#N)c12)S(C)(=O)=O
- IC50 (Focal adhesion kinase 1 [1]): 0.325 µM
- IC50 (cells): > 100 µM
- IC50 (SMMC-7721 [2]): > 100 µM

Compound: CN(c1ncccc1CNc1nc(Nc2ccc3c(c2)CC(=O)N3)ncc1C(F)(F)F)S(C)(=O)=O [PF-00562271]
- Activity [3]: Toxic
- Activity (SMMC-7721 [4]): 295.9 mm3
- inhibition in vivo at 30 mg/kg (SMMC-7721 [5]): 54.1%
- Activity [6]: Non-Toxic

Compound: CN(c1ncccc1CNc1nc(Nc2ccc(F)c(Cl)c2)nc2[nH]cc(F)c12)S(C)(=O)=O
- IC50 (Focal adhesion kinase 1 [1]): 0.041 µM
- IC50 (cells): 82.5 µM
- IC50 (SMMC-7721 [2]): > 100 µM

Compound: CNC(=O)c1ccccc1Nc1nc(Nc2cccc(NC(C)=O)c2)nc2[nH]cc(F)c12
- Activity (SMMC-7721 [7]): 348.3 mm3
- IC50 (Focal adhesion kinase 1 [1]): 0.012 µM
- half-life [8]: 3.65 h
- half-life [9]: 1.46 h
- Tmax [10]: 4.67 h
- Tmax [11]: 4.8 min
- Cmax [12]: 15.4 ng/mL
- Cmax [13]: 5020 ng/mL
- AUC(0-t) at 24 h [14]: 95.5 ng·h/mL
- AUC(0-t) at 24 h [15]: 2300 ng·h/mL
- AUC(0-inf) [16]: 119 ng·h/mL
- AUC(0-inf) [17]: 2300 ng·h/mL
- Vdss [18]: 1.8426 L/kg
- MRT last at 24 h [19]: 4.54 h
- MRT last at 24 h [20]: 0.51 h
- MRT inf [21]: 6.62 h
- MRT [22]: 0.53 h
- bioavailability [23]: 0.83%
- Activity [24]: Non-Toxic
- Activity [25]: Non-Toxic
- Activity (SMMC-7721 [4]): 153.5 mm3
- inhibition in vivo at 30 mg/kg (SMMC-7721 [5]): 78.6%
- CL [26]: 14.49 mL/min/kg
- Activity [27]: Non-Toxic
- inhibition (Focal adhesion kinase 1 [28]): Active
- fold change (FC) [29]: 2.82
- IC50 (cells): 2.39 µM
- IC50 (SMMC-7721 [2]): 10.1 µM
- inhibition (Focal adhesion kinase 1 [30]): Active
- inhibition (Focal adhesion kinase 1 [31]): Active
- inhibition (Focal adhesion kinase 1 [32]): Active
- inhibition (Focal adhesion kinase 1 [33]): Active
- inhibition (Focal adhesion kinase 1 [34]): Active

The remaining molecules from weak to strong by IC50 (Focal adhesion kinase 1 [1]), led by results:

- IC50 (Focal adhesion kinase 1 [1]): 0.023 µM
- IC50 (cells): 14.2 µM
- IC50 (SMMC-7721 [2]): 33.9 µM
Compound: CNC(=O)c1ccccc1Nc1nc(Nc2ccc(N3CCOCC3)cc2OC)nc2[nH]cc(F)c12

- IC50 (Focal adhesion kinase 1 [1]): 0.022 µM
- IC50 (cells): 4.69 µM
- IC50 (SMMC-7721 [2]): 10 µM
Compound: CNC(=O)c1ccccc1Nc1nc(Nc2ccc3c(c2)CC(=O)N3)nc2[nH]cc(F)c12

- IC50 (Focal adhesion kinase 1 [1]): 0.022 µM
- IC50 (cells): 24.1 µM
- IC50 (SMMC-7721 [2]): 73.2 µM
Compound: CN(c1ncccc1CNc1nc(Nc2ccc3c(c2)CC(=O)N3)nc2[nH]cc(F)c12)S(C)(=O)=O

- IC50 (Focal adhesion kinase 1 [1]): 0.021 µM
- IC50 (cells): 13.2 µM
- IC50 (SMMC-7721 [2]): 21.9 µM
Compound: CN(c1ncccc1CNc1nc(Nc2ccc3c(c2)CC(=O)N3)nc2[nH]cc(Cl)c12)S(C)(=O)=O

- IC50 (Focal adhesion kinase 1 [1]): 0.021 µM
- IC50 (cells): 14.4 µM
- IC50 (SMMC-7721 [2]): 16 µM
Compound: CC(=O)Nc1cccc(Nc2nc(NCc3cccnc3N(C)S(C)(=O)=O)c3c(F)c[nH]c3n2)c1
